Measurements taken from ChEMBL document CHEMBL1134582 (J Med Chem, 2001).

Target: T1, Adenosine receptor A1 (Rattus norvegicus) (UniProt P25099)
T1 sequence (whole entry): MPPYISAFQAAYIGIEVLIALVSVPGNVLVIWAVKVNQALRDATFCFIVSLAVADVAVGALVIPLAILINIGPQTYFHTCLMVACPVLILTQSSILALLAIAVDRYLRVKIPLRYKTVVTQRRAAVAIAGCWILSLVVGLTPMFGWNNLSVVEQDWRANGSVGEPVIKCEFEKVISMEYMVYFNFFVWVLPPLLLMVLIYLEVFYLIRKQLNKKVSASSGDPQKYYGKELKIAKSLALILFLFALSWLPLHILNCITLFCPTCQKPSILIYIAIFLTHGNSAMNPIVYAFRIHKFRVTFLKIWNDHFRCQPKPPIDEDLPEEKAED
Assay: Agonistic activity expressed as the amount of [35S]-GTP gamma-S bound at rat Adenosine A1 receptor
Type: functional
Conditions: not given
Summary of the method: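 [35S]GTPγS binding used 2 µg of rat cortex membrane protein with 10 µM GDP and 100 mM NaCl, incubated 90 min at 25 °C. Mean ±SEM, n=3.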

SMILES | Activity
OC[C@H]1O[C@@H](n2cnc3c(NC4CCCC4)ncnc32)[C@H](O)[C@@H]1O | 100

Target: T1, Adenosine receptor A1 (Rattus norvegicus)
Assay: Agonistic activity expressed as the amount of [35S]-GTP gamma-S bound +1 uM CPA at rat Adenosine A1 receptor
Type: functional
Conditions: not given
Summary of the method: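 Rat cortex membranes (2 µg protein) were incubated with 10 µM GDP and 100 mM NaCl for 90 min at 25 °C. Mean ±SEM, n=3.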

SMILES | Activity
OC[C@H]1O[C@@H](n2cnc3c(NC4CCCC4)ncnc32)[C@H](O)[C@@H]1O | 100

Target: T2, Adenosine receptor A1 (Homo sapiens) (UniProt P30542)
T2 sequence (whole entry): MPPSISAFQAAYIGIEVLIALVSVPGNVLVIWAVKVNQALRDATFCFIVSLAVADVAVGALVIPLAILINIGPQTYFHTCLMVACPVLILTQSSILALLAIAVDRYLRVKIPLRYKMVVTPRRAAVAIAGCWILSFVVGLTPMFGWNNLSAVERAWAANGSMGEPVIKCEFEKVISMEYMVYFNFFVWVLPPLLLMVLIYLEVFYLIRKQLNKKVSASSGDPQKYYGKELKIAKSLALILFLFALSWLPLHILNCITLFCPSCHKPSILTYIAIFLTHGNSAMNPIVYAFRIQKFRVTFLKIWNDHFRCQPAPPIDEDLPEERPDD
Assay: Inhibition of Forskolin (10 nM) induced cAMP production at human Adenosine A1 receptor (compared to CPA in CHO cells)
Type: cell-based
Conditions: in the assay text read “10 µM” for “10 nM”
Summary of the method: (§1)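 Cells expressing the human receptor (A1 in CHO) were grown overnight as monolayers and kept in DMEM/HEPES at pH 7.4. […] Forskolin was added at 10 µM (final) for 15 min. cAMP was measured by binding-protein assay. […] Mean ±SEM, n=3.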

SMILES | inhibition [%]
CCOC[C@H]1O[C@@H](n2cnc3c(NC4CCCC4)nc(Cl)nc32)[C@H](O)[C@@H]1O | 62
CCOC[C@H]1O[C@@H](n2cnc3c(N)ncnc32)[C@H](O)[C@@H]1O | 57
O[C@@H]1[C@H](O)[C@@H](COC2CC2)O[C@H]1n1cnc2c(NC3CCCC3)ncnc21 | 62
CCOC[C@H]1O[C@@H](n2cnc3c(N)nc(Cl)nc32)[C@H](O)[C@@H]1O | 67
O[C@@H]1[C@H](O)[C@@H](COC2CC2)O[C@H]1n1cnc2c(NC3CCCC3)nc(Cl)nc21 | 43
Nc1ncnc2c1ncn2[C@@H]1O[C@H](COC2CC2)[C@@H](O)[C@H]1O | 61
CCOC[C@H]1O[C@@H](n2cnc3c(NC4CCCC4)ncnc32)[C@H](O)[C@@H]1O | 69
COC[C@H]1O[C@@H](n2cnc3c(N)nc(Cl)nc32)[C@H](O)[C@@H]1O | 78
COC[C@H]1O[C@@H](n2cnc3c(NC4CCCC4)ncnc32)[C@H](O)[C@@H]1O | 74
COC[C@H]1O[C@@H](n2cnc3c(NCc4cccc(I)c4)nc(Cl)nc32)[C@H](O)[C@@H]1O | 37
CCOC[C@H]1O[C@@H](n2cnc3c(NCc4cccc(I)c4)ncnc32)[C@H](O)[C@@H]1O | 6
COC[C@H]1O[C@@H](n2cnc3c(NC4CCCC4)nc(Cl)nc32)[C@H](O)[C@@H]1O | 73
COC[C@H]1O[C@@H](n2cnc3c(NCc4cccc(I)c4)ncnc32)[C@H](O)[C@@H]1O | 53
Nc1nc(Cl)nc2c1ncn2[C@@H]1O[C@H](COC2CC2)[C@@H](O)[C@H]1O | 49

Target: T3, Adenosine receptor A3 (Homo sapiens) (UniProt P0DMS8)
T3 sequence (whole entry): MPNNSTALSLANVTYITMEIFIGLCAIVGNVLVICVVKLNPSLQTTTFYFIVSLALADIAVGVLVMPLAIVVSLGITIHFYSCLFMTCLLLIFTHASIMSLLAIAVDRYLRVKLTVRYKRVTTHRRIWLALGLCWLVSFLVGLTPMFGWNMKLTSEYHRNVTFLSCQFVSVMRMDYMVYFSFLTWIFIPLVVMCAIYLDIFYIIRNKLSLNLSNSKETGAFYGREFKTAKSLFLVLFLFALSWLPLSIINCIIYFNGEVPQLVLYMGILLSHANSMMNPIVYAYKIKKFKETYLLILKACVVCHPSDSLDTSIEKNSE
Assay: Agonistic activity expressed as the amount of [35S]GTP gamma-S bound at adenosine A3 receptor
Type: functional
Conditions: not given
Summary of the method: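 Membranes from CHO cells expressing the human A3 receptor (1–1.5 µg protein) were incubated with 1 µM GDP and no NaCl for 90 min at 25 °C. Mean ±SEM, n=3.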

SMILES | Activity
CCNC(=O)[C@H]1O[C@@H](n2cnc3c(N)ncnc32)[C@H](O)[C@@H]1O | 100

Target: T3, Adenosine receptor A3 (Homo sapiens)
Assay: Agonistic activity expressed as the amount of [35S]GTP gamma-S bound +1 uM NECA at adenosine A3 receptor
Type: functional
Conditions: not given
Summary of the method: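 Human A3 receptor in CHO-cell membranes (1–1.5 µg) was incubated with 1 µM GDP and no NaCl for 90 min at 25 °C. Mean ±SEM, n=3.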

SMILES | Activity
CCNC(=O)[C@H]1O[C@@H](n2cnc3c(N)ncnc32)[C@H](O)[C@@H]1O | 100

Target: T2, Adenosine receptor A1 (Homo sapiens)
Assay: Inhibition of 10 nM Forskolin-induced cAMP production at human Adenosine A1 receptor compared to CPA in CHO cells
Type: functional, cell-based
Conditions: in the assay text read “10 µM” for “10 nM”
Summary of the method: as §1

SMILES | inhibition [%]
COC[C@H]1O[C@@H](n2cnc3c(N)ncnc32)[C@H](O)[C@@H]1O | 75
OC[C@H]1O[C@@H](n2cnc3c(NC4CCCC4)ncnc32)[C@H](O)[C@@H]1O | 69
